The source made the active and inactive calls. No cut-off for these calls is given here.

By IC50 is commonly meant the midpoint of a concentration-inhibition curve.

For series [1], the system named is Mus musculus. The experiment in a line: Pro-cognitive activity in C57Bl6 mouse assessed as attenuation of long-term memory deficit by measuring increase in exploration time for novel juvenile at 50 nmol/uL, icv measured after 48 hrs by novel object recognition test. The series is classed as functional, organism-based. The procedure, abridged: (§1)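 Male adult C57Bl6 mice (8–9 weeks), lateral-ventricle cannula implanted 7 days earlier. Social recognition: 10-min habituation to arena with two empty cups; 24 h later 10-min acquisition with an unfamiliar juvenile (3–4 weeks) under one wire cup. Immediately after, 5 µL i.c.v. infusion at 1 µL/min. Retention at 48 h with familiar and novel juvenile; percentage time exploring each cup (snout-to-cup contact).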

Series [2] has as its system Mus musculus. The experiment in a line: Pro-cognitive activity in C57Bl6 mouse assessed as attenuation of long-term memory deficit by measuring increase in exploration time for novel object by measuring discrimination index at 50 nmol/uL, icv measured after 24 hrs by novel object recognition test. The series is classed as functional. A digest of the protocol:
(§2)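 Novel object recognition in adult male C57Bl6 mice. Habituation was 10 min in an empty arena. Twenty-four hours later, mice explored two identical objects for 5 min, then received an immediate 5 µL lateral-ventricle infusion at 1 µL/min. A 5-min retention test with one familiar and one novel object followed 24 h later. Scores were % exploration time and DI = (tN−tF)/(tN+tF).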

Series [3] has as its system Mus musculus. The series can be described thus: Pro-cognitive activity in C57Bl6 mouse assessed as attenuation of long-term memory deficit by measuring increase in exploration time for novel object by measuring discrimination index at 25 nmol/uL, icv measured after 24 hrs by novel object recognition test.
Series [4] has as its system Mus musculus. The series can be described thus: Pro-cognitive activity in C57Bl6 mouse assessed as attenuation of long-term memory deficit by measuring increase in exploration time for novel juvenile at 25 nmol/uL, icv measured after 48 hrs by novel object recognition test. The series is classed as functional, organism-based. A digest of the protocol:
as §1

Series [5] concerns Mus musculus. The series can be described thus: Pro-cognitive activity in C57Bl6 mouse assessed as attenuation of long-term memory deficit by measuring increase in exploration time for novel object at 50 nmol/uL, icv measured after 24 hrs by novel object recognition test. The series is classed as functional, organism-based. The procedure, abridged: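 Male adult C57Bl6 mice (8–9 weeks), lateral-ventricle cannula implanted one week before. 10-min habituation to empty open-field arena; 24 h later, 5-min acquisition with two identical objects, followed immediately by 5 µL i.c.v. infusion at 1 µL/min. 5-min retention test 24 h after acquisition with one familiar and one novel object; percentage exploration time per object, two-way ANOVA with Bonferroni.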

For series [6], the system named is Mus musculus. The series can be described thus: Pro-cognitive activity in C57Bl6 mouse assessed as attenuation of long-term memory deficit by measuring increase in exploration time for novel juvenile by measuring discrimination index at 50 nmol/uL, icv measured after 48 hrs by novel object recognition test. The series is classed as functional. The procedure, abridged:
(§3)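 Social recognition in adult male C57Bl6 mice with intracerebroventricular cannulae. Habituation was 10 min with two empty cups. Twenty-four hours later, a novel 3–4-week-old juvenile was placed under one cup for 10 min of exploration, followed immediately by a 5 µL infusion at 1 µL/min. Retention 48 h later offered familiar versus novel juvenile, scoring snout-to-cup contact. DI = (tN−tF)/(tN+tF).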

Series [7] relates to Mus musculus. The series can be described thus: Pro-cognitive activity in C57Bl6 mouse assessed as attenuation of long-term memory deficit by measuring increase in exploration time for novel juvenile by measuring discrimination index at 25 nmol/uL, icv measured after 48 hrs by novel object recognition test. The series is classed as functional. The procedure, abridged:
as §3

The test system of series [8] is Mus musculus. The series can be described thus: Pro-cognitive activity in C57Bl6 mouse assessed as attenuation of long-term memory deficit by measuring increase in exploration time for novel object at 25 nmol/uL, icv measured after 24 hrs by novel object recognition test. The series is classed as functional, organism-based. The procedure, abridged:
as §2

Series [9] addresses Carbonic anhydrase 12 (Homo sapiens) (UniProt O43570). The experiment in a line: Binding affinity to human CA12 by phenol red dye based stopped flow CO2 hydration assay. The conditions noted are these: filed as activator. The procedure, abridged: (§4)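 Purified recombinant human CA isoforms. CA-catalysed CO2 hydration was followed by stopped-flow with phenol red at 557 nm, taking initial rates over 10–100 s from at least six traces of the first 5–10% of reaction. Uncatalysed rates were subtracted. Activator stocks were 0.1 mM in deionised water, diluted down to 0.1 nM in assay buffer. K_A came from non-linear least-squares Michaelis–Menten fitting.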

In series [10] the target is Carbonic anhydrase 1 (Homo sapiens) (UniProt P00915). The experiment in a line: Binding affinity to human CA1 by phenol red dye based stopped flow CO2 hydration assay. The procedure, abridged: as §4
Carbonic anhydrase 1 (Homo sapiens), sequence (P00915 2-261 limits assumed): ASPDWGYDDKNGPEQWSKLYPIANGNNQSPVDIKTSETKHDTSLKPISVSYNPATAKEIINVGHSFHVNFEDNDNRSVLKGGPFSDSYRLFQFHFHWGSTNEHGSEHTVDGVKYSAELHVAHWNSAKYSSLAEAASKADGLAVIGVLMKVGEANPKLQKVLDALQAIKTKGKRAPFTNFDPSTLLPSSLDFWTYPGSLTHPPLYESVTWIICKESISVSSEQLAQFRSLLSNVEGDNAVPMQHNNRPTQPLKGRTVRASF
Series [11] addresses Carbonic anhydrase 5B, mitochondrial (Homo sapiens) (UniProt Q9Y2D0). The experiment in a line: Binding affinity to human CA5b by phenol red dye based stopped flow CO2 hydration assay. The conditions noted are these: filed as activator. The procedure, abridged: as §4
The target of series [12] is Carbonic anhydrase 13 (Homo sapiens) (UniProt Q8N1Q1). The experiment in a line: Binding affinity to human CA13 by phenol red dye based stopped flow CO2 hydration assay. The note with it: filed as activator. The procedure, abridged:
as §4

For series [13], the target named is Carbonic anhydrase 2 (Homo sapiens) (UniProt P00918). The series can be described thus: Binding affinity to human CA2 by phenol red dye based stopped flow CO2 hydration assay. The procedure, abridged:
as §4

Series [14] addresses Carbonic anhydrase 9 (Homo sapiens) (UniProt Q16790). The series can be described thus: Binding affinity to human CA9 by phenol red dye based stopped flow CO2 hydration assay. A digest of the protocol: as §4
Series [15] concerns the target Carbonic anhydrase 7 (Homo sapiens) (UniProt P43166). The series can be described thus: Binding affinity to human CA7 by phenol red dye based stopped flow CO2 hydration assay. The note with it: filed as activator. The procedure, abridged: as §4
The nature of series [16]: Toxicity in overnight fasted C57Bl6 mouse assessed as reduction in food intake at 50 nmol/uL administered directly into lateral ventricle measured for 2 hrs. The note with it: in vivo, icv_or_intrathecal. A digest of the protocol: (§5)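 Overnight-fasted male C57Bl6 mice received a lateral-ventricle infusion. Food was presented 30 min later, and intake was recorded at 0.5 h intervals over 2 h as cumulative consumption corrected for body weight; n = 8–9 per group.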

Series [17] concerns the target T1, Amine oxidase [flavin-containing] A (Homo sapiens, UniProt P21397).
T1 sequence (P21397 whole entry): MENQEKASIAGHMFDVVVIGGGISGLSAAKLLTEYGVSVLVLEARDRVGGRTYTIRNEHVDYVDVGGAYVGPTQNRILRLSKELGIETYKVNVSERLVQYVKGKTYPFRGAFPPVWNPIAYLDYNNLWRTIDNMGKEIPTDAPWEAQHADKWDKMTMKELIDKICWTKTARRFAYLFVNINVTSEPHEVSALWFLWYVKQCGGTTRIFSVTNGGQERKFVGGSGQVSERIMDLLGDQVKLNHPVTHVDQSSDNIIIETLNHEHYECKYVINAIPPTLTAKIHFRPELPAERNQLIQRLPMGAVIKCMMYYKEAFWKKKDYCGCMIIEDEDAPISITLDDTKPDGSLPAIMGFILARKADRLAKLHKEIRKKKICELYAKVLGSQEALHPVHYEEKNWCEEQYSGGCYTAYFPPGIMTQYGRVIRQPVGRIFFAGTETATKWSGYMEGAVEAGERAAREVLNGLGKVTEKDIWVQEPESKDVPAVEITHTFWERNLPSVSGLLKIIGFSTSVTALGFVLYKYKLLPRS
The series can be described thus: Inhibition of human recombinant MAO-A assessed as inhibition of 4-hydroxyquinoline formation using kynuramine as substrate by fluorescence spectrophotometry analysis. A digest of the protocol: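 Recombinant human MAO-A with kynuramine as substrate. The 4-hydroxyquinoline product was quantified by fluorescence spectrophotometry, and IC50 values were determined.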

The subject of series [18] is Mus musculus. The experiment in a line: Pro-cognitive activity in C57Bl6 mouse assessed as attenuation of long-term memory deficit by measuring increase in exploration time for novel object by measuring discrimination index at 25 nmol/uL, icv measured after 48 hrs by novel object recognition test. The series is classed as functional.
Series [19] deals with Carbonic anhydrase 3 (Homo sapiens) (UniProt P07451). The experiment in a line: Binding affinity to human CA3 by phenol red dye based stopped flow CO2 hydration assay. The note with it: filed as activator. A digest of the protocol:
as §4

The subject of series [20] is Mus musculus. The experiment in a line: Ex vivo activation of C57Bl6 mouse hippocampus homogenate CA assessed as increase in protein activity at 50 nmol/uL, icv measured after 30 mins by stopped flow spectrophotometric method. The series is classed as functional, organism-based. A digest of the protocol:
(§6)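 Adult male C57Bl6 mice with lateral-ventricle cannulae received 5 µL at 1 µL/min. After 30 min, cortex and hippocampus were dissected on ice, homogenised in 20 mM Hepes pH 7.5 and spun at 20000g for 30 min. Stopped-flow CO2 hydration used 0.2 mM phenol red (557 nm), 20 mM NaClO4, 20°C and 1.7–17 mM CO2. Activity is expressed as % of vehicle mean; 6 mice/group.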

In series [21] the target is Carbonic anhydrase 4 (Homo sapiens) (UniProt P22748). The series can be described thus: Binding affinity to human CA4 by phenol red dye based stopped flow CO2 hydration assay. The conditions noted are these: filed as activator. The procedure, abridged:
as §4

Series [22] has as its system Mus musculus. The experiment in a line: Ex vivo activation of C57Bl6 mouse cortex homogenate CA assessed as increase in protein activity at 50 nmol/uL, icv measured after 30 mins by stopped flow spectrophotometric method. The series is classed as functional, organism-based. A digest of the protocol: as §6
In series [23] the target is Carbonic anhydrase 6 (Homo sapiens) (UniProt P23280). The experiment in a line: Binding affinity to human CA6 by phenol red dye based stopped flow CO2 hydration assay. A digest of the protocol:
as §4

For series [24], the target named is Carbonic anhydrase 5A, mitochondrial (Homo sapiens) (UniProt P35218). The experiment in a line: Binding affinity to human CA5a by phenol red dye based stopped flow CO2 hydration assay. The conditions noted are these: filed as activator. A digest of the protocol: as §4
Carbonic anhydrase 5A, mitochondrial (Homo sapiens), sequence (P35218 whole entry): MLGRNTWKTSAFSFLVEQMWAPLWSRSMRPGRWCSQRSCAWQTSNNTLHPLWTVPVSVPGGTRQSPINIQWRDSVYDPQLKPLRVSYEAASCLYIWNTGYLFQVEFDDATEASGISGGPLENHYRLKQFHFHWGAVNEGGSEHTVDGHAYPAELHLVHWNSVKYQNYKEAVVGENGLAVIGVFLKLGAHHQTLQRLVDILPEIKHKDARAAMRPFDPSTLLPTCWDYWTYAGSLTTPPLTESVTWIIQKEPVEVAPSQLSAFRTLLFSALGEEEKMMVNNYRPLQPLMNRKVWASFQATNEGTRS
In series [25] the target is Carbonic anhydrase 14 (Homo sapiens) (UniProt Q9ULX7). The experiment in a line: Binding affinity to human CA14 by phenol red dye based stopped flow CO2 hydration assay. The conditions noted are these: filed as activator. A digest of the protocol:
as §4

Series [26] is described as follows: Toxicity in C57Bl6 mouse assessed as reduction in distance travel at 50 nmol/uL administered directly into lateral ventricle by open field test. The conditions noted are these: in vivo, icv_or_intrathecal. A digest of the protocol: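 Cannulated adult male C57Bl6 mice were placed in a 60×70 cm open-field arena 30 min after a 5 µL lateral-ventricle infusion. Total distance travelled over a 5-min session was recorded by overhead video tracking.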

Series [27] can be described thus: Toxicity in overnight fasted C57Bl6 mouse assessed as reduction in food intake at 50 nmol/uL administered directly into lateral ventricle measured for 30 mins. The conditions noted are these: in vivo, icv_or_intrathecal, 0.5 h. The procedure, abridged:
as §5

Carbonic anhydrase 7 (Homo sapiens), sequence (P43166 whole entry, the tested form may be a part): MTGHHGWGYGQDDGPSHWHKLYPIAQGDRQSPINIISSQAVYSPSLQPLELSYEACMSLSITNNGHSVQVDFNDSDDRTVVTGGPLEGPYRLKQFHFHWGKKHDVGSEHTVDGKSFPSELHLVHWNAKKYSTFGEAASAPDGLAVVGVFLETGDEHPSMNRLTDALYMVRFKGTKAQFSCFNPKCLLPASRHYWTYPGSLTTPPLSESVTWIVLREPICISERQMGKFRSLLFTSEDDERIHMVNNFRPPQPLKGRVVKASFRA
Carbonic anhydrase 12 (Homo sapiens), sequence (O43570 whole entry, canonical isoform): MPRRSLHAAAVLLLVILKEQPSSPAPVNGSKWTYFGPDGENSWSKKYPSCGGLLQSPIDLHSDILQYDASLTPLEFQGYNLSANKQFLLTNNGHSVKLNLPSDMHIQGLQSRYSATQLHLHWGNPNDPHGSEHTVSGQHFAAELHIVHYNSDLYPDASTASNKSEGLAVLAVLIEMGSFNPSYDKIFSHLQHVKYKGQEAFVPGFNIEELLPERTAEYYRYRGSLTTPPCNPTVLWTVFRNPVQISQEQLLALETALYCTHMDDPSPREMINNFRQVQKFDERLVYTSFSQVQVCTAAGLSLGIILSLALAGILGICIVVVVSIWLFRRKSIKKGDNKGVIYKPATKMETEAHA
Carbonic anhydrase 13 (Homo sapiens), sequence (Q8N1Q1 whole entry, looked up): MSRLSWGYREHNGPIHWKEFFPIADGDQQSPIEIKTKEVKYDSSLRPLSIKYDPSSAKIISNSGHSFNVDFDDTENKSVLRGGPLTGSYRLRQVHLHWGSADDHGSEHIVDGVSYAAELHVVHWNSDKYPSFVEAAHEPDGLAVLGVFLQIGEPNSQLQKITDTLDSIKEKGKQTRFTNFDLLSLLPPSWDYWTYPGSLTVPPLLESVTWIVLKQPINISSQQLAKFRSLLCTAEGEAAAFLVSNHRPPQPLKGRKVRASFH
Carbonic anhydrase 4 (Homo sapiens), sequence (P22748 whole entry): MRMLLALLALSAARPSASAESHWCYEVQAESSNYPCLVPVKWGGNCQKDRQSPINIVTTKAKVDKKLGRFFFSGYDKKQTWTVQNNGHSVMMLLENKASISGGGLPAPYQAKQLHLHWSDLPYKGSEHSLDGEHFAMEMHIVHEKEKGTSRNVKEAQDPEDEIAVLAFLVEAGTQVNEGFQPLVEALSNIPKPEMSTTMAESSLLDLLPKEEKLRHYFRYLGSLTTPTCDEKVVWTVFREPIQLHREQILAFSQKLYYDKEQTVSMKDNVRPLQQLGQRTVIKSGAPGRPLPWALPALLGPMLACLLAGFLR
Carbonic anhydrase 6 (Homo sapiens), sequence (P23280 whole entry): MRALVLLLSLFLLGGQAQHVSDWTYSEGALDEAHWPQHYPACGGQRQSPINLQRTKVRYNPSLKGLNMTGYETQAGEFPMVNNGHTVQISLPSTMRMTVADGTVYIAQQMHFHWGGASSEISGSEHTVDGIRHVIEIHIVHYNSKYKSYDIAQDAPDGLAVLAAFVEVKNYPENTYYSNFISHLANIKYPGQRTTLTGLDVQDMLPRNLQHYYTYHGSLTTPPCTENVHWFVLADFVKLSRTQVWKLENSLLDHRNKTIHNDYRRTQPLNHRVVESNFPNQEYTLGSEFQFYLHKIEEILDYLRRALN
Carbonic anhydrase 3 (Homo sapiens), sequence (P07451 whole entry): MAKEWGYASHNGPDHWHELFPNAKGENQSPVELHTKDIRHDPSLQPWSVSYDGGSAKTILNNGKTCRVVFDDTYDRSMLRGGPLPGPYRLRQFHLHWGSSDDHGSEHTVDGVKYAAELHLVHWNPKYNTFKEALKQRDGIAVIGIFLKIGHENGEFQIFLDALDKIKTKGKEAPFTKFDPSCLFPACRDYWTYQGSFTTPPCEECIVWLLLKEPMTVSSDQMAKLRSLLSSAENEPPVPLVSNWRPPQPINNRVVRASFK
Carbonic anhydrase 14 (Homo sapiens), sequence (Q9ULX7 whole entry): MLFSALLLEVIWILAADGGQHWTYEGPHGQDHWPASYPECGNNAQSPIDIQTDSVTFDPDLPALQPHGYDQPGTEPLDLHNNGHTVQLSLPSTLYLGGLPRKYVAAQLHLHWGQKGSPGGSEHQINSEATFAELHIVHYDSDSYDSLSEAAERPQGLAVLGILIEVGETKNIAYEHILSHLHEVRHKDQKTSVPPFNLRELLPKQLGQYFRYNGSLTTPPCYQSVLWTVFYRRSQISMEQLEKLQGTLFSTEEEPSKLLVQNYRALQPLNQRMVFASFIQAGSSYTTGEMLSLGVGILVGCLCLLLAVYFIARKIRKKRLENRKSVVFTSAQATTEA
Carbonic anhydrase 5B, mitochondrial (Homo sapiens), sequence (Q9Y2D0 whole entry): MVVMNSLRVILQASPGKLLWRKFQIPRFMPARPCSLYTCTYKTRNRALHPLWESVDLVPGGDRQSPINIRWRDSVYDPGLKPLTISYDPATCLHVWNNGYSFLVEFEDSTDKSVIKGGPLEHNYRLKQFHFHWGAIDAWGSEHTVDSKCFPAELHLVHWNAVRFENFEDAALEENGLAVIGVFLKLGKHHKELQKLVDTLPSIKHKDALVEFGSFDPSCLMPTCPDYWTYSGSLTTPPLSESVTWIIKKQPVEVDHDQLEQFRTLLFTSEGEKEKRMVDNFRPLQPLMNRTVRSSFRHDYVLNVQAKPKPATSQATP

With `N[C@H](Cc1ccccc1)C(=O)O` [D-PHENYLALANINE], the result in the series with Mus musculus [1] and in the series on Mus musculus [5] was Active. The Activity_index with Mus musculus [2] came to 0.375; with Mus musculus [3] it was 0.075; in the series on Mus musculus [6] it was 0.291; with Mus musculus [7], 0.009. Also, the result in the series with Mus musculus [4] was inactive.
With `CC(N)C[Se]c1ccccc1` (configuration not stated), the result in the series with Mus musculus [1], in the series on Mus musculus [20], with Mus musculus [22] and in the series with Mus musculus [5] was Active. Also, the outcome in the series on Mus musculus [8] and in the series on Mus musculus [4] was inactive. Further, the Ka in series [9] was 59.5 µM; in series [10] (filed as activator), 9.9 µM; in series [11], 26.3 µM; in series [12], 58.6 µM; in series [13] it was greater than 100 µM; in series [14] (filed as activator), 49.6 µM. Further, the Ka in series [15] came to 20.6 µM; in [19], 14.3 µM; in series [21], 8.6 µM; in series [23] (filed as activator), 57.2 µM; in series [24], 14.7 µM; in series [25], 9.9 µM. Moreover, the Activity_index in the series on Mus musculus [2] is 0.206; in the series with Mus musculus [18] it was 0.006; in the series with Mus musculus [6] it was 0.156; with Mus musculus [7], 0.011. Moreover, the Activity entry in series [16] and in [26] was “Non-Toxic” each time. Moreover, the IC50 in series [17] was 9.79 µM.
For `CC(N)Cc1ccccc1` (configuration not stated) [AMPHETAMINE], the Activity result in series [27], in [16] and in [26] was “Toxic” each time. For the same compound, the Ka was 0.64 µM in [9]; greater than 150 µM in series [10]; 2.56 µM in [11]; 24.1 µM in [12]; greater than 150 µM in [13]; greater than 150 µM in [14]. In addition, the Ka in series [15] was 0.91 µM; in [19] it was 87.7 µM; in series [21] it was 0.094 µM; in series [23], greater than 150 µM; in series [24], 0.81 µM; in series [25] it was 9.15 µM.

(Values after ChEMBL document CHEMBL5247599, “New β-arylchalcogeno amines with procognitive properties targeting Carbonic Anhydrases and Monoamine Oxidases” (Eur J Med Chem, 2022).)
